A short description of assay [1]: Antiproliferative activity against human […] cells after 48 hrs by MTT assay. Format: functional, cell-based. Summed up: (§1)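 HCT116, HepG2, SMMC-7721, SK-OV-3 and A2780s grown in DMEM; A549 and MCF-7 in RPMI-1640; all with 10% FBS and penicillin/streptomycin at 37 °C, 5% CO2. Log-phase cells at 40,000-50,000 cells/mL treated with graded concentrations for 48 h. MTT 3 h, DMSO solubilization, A570. IC50 from percent growth versus untreated control; mean ± SEM of ≥3 independent dose-response experiments.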
Background: Tetrazolium dyes change colour on reduction, which living cells bring about.

The subject of assay [2] is HepG2. Briefly: Antiproliferative activity against human HepG2 cells after 48 hrs by MTT assay. Particulars: HepG2, 48 h. Format: functional, cell-based. A digest of the protocol:
as §1

The test system of assay [3] is HCT-116. Briefly: Antiproliferative activity against human HCT116 cells after 48 hrs by MTT assay. The class given is functional, cell-based. The note with it: HCT-116, 48 h. A digest of the protocol:
as §1

Assay [4] deals with SK-OV-3. In words: Antiproliferative activity against human SKOV3 cells after 48 hrs by MTT assay. The class given is functional, cell-based. The note with it: SK-OV-3, 48 h. Summed up:
as §1

A short description of assay [5]: Antiproliferative activity against human A2780S cells after 48 hrs by MTT assay. Format: functional, cell-based. The note with it: A2780, 48 h. Summed up: as §1
The nature of assay [6]: Antiproliferative activity against human doxorubicin-resistant MCF7 cells after 48 hrs by MTT assay. Format: functional, cell-based. The note with it: MCF7, 48 h. A digest of the protocol:
(§2)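 MCF-7/ADR (doxorubicin-resistant) and A549/T (taxol-resistant) cells in RPMI-1640 with 10% FBS and penicillin/streptomycin. Log-phase cells at 40,000-50,000 cells/mL exposed to graded concentrations for 48 h. MTT 3 h, DMSO solubilization, absorbance 570 nm. IC50 from percent growth versus untreated control; mean ± SEM of ≥3 independent experiments.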

For assay [7], the target named is Tubulin (Homo sapiens) (UniProt P68371+Q9H4B7+P0DPH7+P68366+Q13509+Q71U36+P04350+Q3ZCM7+P07437+P68363+Q9BQE3+Q6PEY2+Q13885+Q9BVA1+Q9BUF5). In words: Binding affinity to tubulin in human HepG2 cells at 5 uM after 4 hrs by EBI competition assay. Format: cell-based. Summed up:
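HepG2 cells seeded at 500,000 cells/well, allowed to adhere, then treated with compound for 4 h. EBI added at 100 µM for 1.5 h. Cell extracts (about 20 µg protein) run on 10% SDS-PAGE, blotted to PVDF, probed with anti-β-tubulin, detected by ECL with GAPDH as loading control. Read-out is loss of the faster-migrating β-tubulin–EBI adduct band.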

In assay [8] the test system is MCF7. In words: Resistance ratio, ratio of IC50 for human doxorubicin-resistant MCF7 cells to IC50 for human MCF7 cells. The class given is functional. Summed up:
(§3)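 MTT assay: log-phase cells at 40,000-50,000 cells/mL in RPMI-1640 with 10% FBS, exposed to graded concentrations for 48 h, then MTT 3 h, DMSO solubilization, absorbance at 570 nm. IC50 from growth versus untreated control, at least three independent experiments. Ratio = resistant-line IC50 / parental-line IC50.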

Assay [9] concerns NCI-H1975. In words: Antiproliferative activity against human gefitinib-resistant NCI-H1975 cells after 48 hrs by MTT assay. Format: functional, cell-based. The note with it: NCI-H1975, 48 h.
For assay [10], the system named is MCF7. Briefly: Antiproliferative activity against human MCF7 cells after 48 hrs by MTT assay. The class given is functional, cell-based. Particulars: MCF7, 48 h. A digest of the protocol: as §1
Assay [11] relates to NCI-H1975. In words: Resistance ratio, ratio of IC50 for human gefitinib-resistant NCI-H1975 cells to IC50 for human HCC827 cells. The class given is functional.
Assay [12] is described as follows: Inhibition of pig microtubule polymerization after 30 mins by turbidimetric assay. Also noted: species or system Sus scrofa. A digest of the protocol:
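Porcine-brain MAP-rich tubulin at 3 mg/mL preincubated 30 min at 4 °C in 0.1 M PIPES pH 6.9, 2 mM MgCl2, 0.5 mM EGTA. Compounds added 2 min before the run, then 1 mM GTP. Turbidity followed kinetically at 340 nm at 37 °C; assembly IC50 derived by Hamel's method.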

Assay [13] can be described thus: Antiproliferative activity against human HCC827 cells after 48 hrs by MTT assay. The class given is functional, cell-based. The note with it: HCC827, 48 h.
The subject of assay [14] is A549. In words: Antiproliferative activity against human A549 cells after 48 hrs by MTT assay. Format: functional, cell-based. The note with it: A549, 48 h. Summed up: as §1
Assay [15] relates to A549. In words: Resistance ratio, ratio of IC50 for human taxol-resistant A549 cells to IC50 for human A549 cells. The class given is functional. Summed up:
as §3

The test system of assay [16] is A549. In words: Antiproliferative activity against human taxol-resistant A549 cells after 48 hrs by MTT assay. Particulars: A549, 48 h. Format: functional, cell-based. A digest of the protocol:
as §2

Molecules are shown by their SMILES. The source made the active and inactive calls. No cut-off for these calls is given here.

The IC50 is the concentration that inhibits the measured activity by half. The low end stands for greater potency in that assay, the high end for weaker potency in that assay. Regarding `CCOC(=O)c1nc(-c2ccc(OCC)cc2)c(-c2cc(OC)c(OC)c(OC)c2)s1`, the IC50 in assay [1], in assay [2], in assay [3], in [4] and in assay [5] was above 5 µM each time.

`COc1cccc2c1C(=O)c1c(O)c3c(c(O)c1C2=O)C[C@@](O)(C(=O)CO)C[C@@H]3O[C@H]1C[C@H](N)[C@H](O)[C@H](C)O1` [DOXORUBICIN] returned an IC50 in assay [6] of 5.3 µM.

`CCOc1ccc(-c2nc(NS(=O)(=O)c3ccsc3Cl)sc2-c2cc(OC)c(OC)c(OC)c2)cc1`: the IC50 in assay [1], in [2], in assay [3], in assay [4] and in [5] was above 5 µM throughout.

Turning to `CCOc1ccc(-c2ncsc2-c2cc(OC)c(OC)c(OC)c2)cc1`, the outcome in assay [7] was inactive. The figures for the “Ratio IC50” value in assay [8], in assay [11] and in assay [15] were 1.3, 2.38 and 0.45, respectively. Moreover, the IC50 in assay [6] was 1.56 µM; in [9], 1.11 µM; in assay [10], 1.16 µM; in assay [12], 3.55 µM; in [1], 0.128 µM; in [13], 0.469 µM. The IC50 in assay [2] turned out to be 0.065 µM; in assay [3], 0.062 µM; in assay [4], 0.01 µM; in [5], 0.086 µM; in assay [14], 0.696 µM; in [16], 0.425 µM.

Consider `CCOc1ccc(-c2nc(C(OCC)OCC)sc2-c2cc(OC)c(OC)c(OC)c2)cc1`, for which the IC50 in assay [1], in assay [2], in assay [3], in assay [4] and in [5] was above 5 µM each time.

`CCOc1ccc(-c2nc(NC(=O)CC)sc2-c2cc(OC)c(OC)c(OC)c2)cc1`: the IC50 is above 10 µM in assay [12]; 0.0108 µM in [1]; 0.0406 µM in [2]; 0.0505 µM in [3]; 0.0604 µM in [4]; 0.0051 µM in assay [5].

As for `CCOc1ccc(-c2nc(NC(C)=O)sc2-c2cc(OC)c(OC)c(OC)c2)cc1`, the IC50 in assay [1] turned out to be 0.013 µM; in assay [2], 0.0609 µM; in assay [3] it was 0.0102 µM; in assay [4], 0.167 µM; in [5], 0.0102 µM.

Turning to `COc1ccc(-c2nc(N)sc2-c2cc(OC)c(OC)c(OC)c2)cc1`, the IC50 in assay [1] came to 0.009 µM; in assay [2], 0.0506 µM; in assay [3], 0.0937 µM; in assay [4] it was 0.11 µM; in assay [5], 0.014 µM.

With `CCOc1ccc(-c2nc(NS(=O)(=O)c3ccc(Br)cc3C(F)(F)F)sc2-c2cc(OC)c(OC)c(OC)c2)cc1`, the IC50 in assay [1], in assay [2], in assay [3], in assay [4] and in [5] was above 5 µM each time.

Turning to `CCOc1ccc(-c2nc(C)sc2-c2cc(OC)c(OC)c(OC)c2)cc1`, the IC50 in assay [12] was above 10 µM; in assay [1] it was 0.126 µM; in [2], 0.368 µM; in assay [3], 0.064 µM; in assay [4], 0.068 µM; in assay [5], 0.106 µM.

Take `CCOc1ccc(-c2nc(N(CC)CC)sc2-c2cc(OC)c(OC)c(OC)c2)cc1`: the IC50 in [1], in assay [2], in [3], in assay [4] and in assay [5] was above 5 µM throughout.

In [12], `COc1cc2c(c(OC)c1OC)-c1ccc(OC)c(=O)cc1[C@@H](NC(C)=O)CC2` [COLCHICINE] registered a concentration for half-maximal inhibition (IC50) of 5.02 µM.

`CCOc1ccc(-c2nc(NC(=O)C(C)C)sc2-c2cc(OC)c(OC)c(OC)c2)cc1`: the IC50 in [1] is 0.0652 µM; in assay [2], 0.177 µM; in assay [3] it was 0.0225 µM; in assay [4] it was 0.0852 µM; in [5], 0.0225 µM.

Regarding `CCOc1ccc(-c2nc(N(Cc3ccccc3)Cc3ccccc3)sc2-c2cc(OC)c(OC)c(OC)c2)cc1`, the IC50 in assay [1], in [2], in [3], in assay [4] and in [5] was above 5 µM throughout.

On to `CCOc1ccc(-c2nc(N(C)C)sc2-c2cc(OC)c(OC)c(OC)c2)cc1`, for which the IC50 in assay [1], in [2], in assay [3], in [4] and in assay [5] was above 5 µM in each case.

With `CCCN(CCC)c1nc(-c2ccc(OCC)cc2)c(-c2cc(OC)c(OC)c(OC)c2)s1`, the IC50 in [1], in [2], in assay [3], in assay [4] and in assay [5] was above 5 µM throughout.

Consider `CCOc1ccc(-c2nc(NS(=O)(=O)c3ccc(OC)c(F)c3)sc2-c2cc(OC)c(OC)c(OC)c2)cc1`, for which the IC50 in assay [1], in assay [2], in [3], in assay [4] and in [5] was above 5 µM in each case.

Turning to `CCOc1ccc(-c2nc(C=O)sc2-c2cc(OC)c(OC)c(OC)c2)cc1`, the IC50 is above 10 µM in assay [12]; 0.106 µM in assay [1]; 0.05 µM in [2]; 0.048 µM in assay [3]; 0.009 µM in [4]; 0.104 µM in assay [5].

Turning to `CCCC(=O)Nc1nc(-c2ccc(OCC)cc2)c(-c2cc(OC)c(OC)c(OC)c2)s1`, in assay [7], the result was inactive. Further, the IC50 stood at 9.04 µM in assay [12]; 0.011 µM in [1]; 0.0768 µM in [2]; 0.018 µM in assay [3]; 0.105 µM in assay [4]; 0.018 µM in assay [5].

On to `CCOc1ccc(-c2nc(NS(=O)(=O)c3ccc(C)c(C)c3)sc2-c2cc(OC)c(OC)c(OC)c2)cc1`, for which the IC50 in [1], in [2], in [3], in assay [4] and in assay [5] was above 5 µM each time.

`COc1ccc(/C=C\c2cc(OC)c(OC)c(OC)c2)cc1O` [COMBRETASTATIN A4]: half-maximal inhibition in assay [12] (IC50) was put at 5.91 µM.

For `C=CCN(CC=C)c1nc(-c2ccc(OCC)cc2)c(-c2cc(OC)c(OC)c(OC)c2)s1`, the IC50 in assay [1], in assay [2], in assay [3], in assay [4] and in assay [5] was above 5 µM in each case.

Regarding `CCOc1ccc(-c2nc(NS(=O)(=O)c3ccc([N+](=O)[O-])cc3OC)sc2-c2cc(OC)c(OC)c(OC)c2)cc1`, the IC50 in assay [1], in assay [2], in [3], in assay [4] and in [5] was above 5 µM each time.

Consider `CCOc1ccc(-c2nc(C(C)(C)C)sc2-c2cc(OC)c(OC)c(OC)c2)cc1`, for which the IC50 in assay [1], in assay [2], in assay [3], in assay [4] and in assay [5] was above 5 µM each time.

On to `CCOc1ccc(-c2sc(N)nc2-c2cc(OC)c(OC)c(OC)c2)cc1`, for which the IC50 came out at 0.01 µM in [1]; 0.0083 µM in assay [2]; 0.0092 µM in [3]; 0.0084 µM in assay [4]; 0.0086 µM in [5].

For the origin of these results see ChEMBL document CHEMBL3596186, “Synthesis and biological evaluation of diarylthiazole derivatives as antimitotic and antivascular agents with potent antitumor activity” (Bioorg Med Chem, 2015).
